Here are results for 3 molecules from paper PMC9256809 (Molecular Cancer Therapeutics, 2022).

The target of one data set is FLT3– ITD (Homo sapiens, UniProt P36888, ITD). Kind of data set: DiscoverX KINOMEscan competition binding.
For a further data set, the target named is FLT3 ITD/F691L (Homo sapiens, UniProt P36888, F691L/ITD). Put plainly: DiscoverX KINOMEscan competition binding.
Data set [1] is described as follows: Cardiovascular study in dogs. The format is in vivo.
Data set [2] deals with hERG potassium ion channel (Homo sapiens, UniProt Q12809). Put plainly: hERG inhibition.
Data set [3] deals with MV4–11 FLT3-ITD xenograft. Kind of data set: MV4–11 subcutaneous xenograft study. Format: in vivo, BALB/c nu/nu mice.
The next data set concerns the target FLT3-ITD (Homo sapiens, UniProt P36888). Kind of data set: RBC enzymatic assay, ATP at Km. The format is biochemical. An outline of the steps:
(§1)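 Recombinant kinases were assayed with ATP at each kinase's Km, and IC50 values were determined.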

For a further data set, the system named is Ba/F3 cells FLT3 D835Y. Put plainly: Antiproliferative assay in Ba/F3 cells transfected with FLT3 variants. Format: cell-based. The conditions noted are these: Mus musculus, BaF3.
The nature of data set [4]: 28-day GLP repeat-dose toxicology study. The format is in vivo. The conditions noted are these: dogs, up to highest dose tested of 600 mg/kg orally.
In data set [5] the test system is primary mononuclear cells from patients with AML. Kind of data set: Ex vivo cell viability assay. Format: cell-based. The note with it: Homo sapiens, read-out: median IC50, 186 primary samples from patients with AML.
Another data set concerns THP-1. Kind of data set: Antiproliferative assay. Format: cell-based. The note with it: Homo sapiens, THP-1, 72 h, read-out: Mean IC50. Put shortly: (§2)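 Human AML lines from ATCC or DSMZ, STR-authenticated, mycoplasma-tested every 2 months and grown in source-recommended medium. Cells were exposed in four replicates to increasing concentrations of test compound for 72 h. Proliferation was read with the CellTiter 96 AQueous One (MTS) reagent.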

For the next data set, the system named is phosphorylation of FLT3. Put plainly: Western blot analysis of kinase inhibition. Format: cell-based. The conditions noted are these: Fig. 2B. An outline of the steps:
(§3)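 Cells were exposed to vehicle DMSO or a concentration range of test compound for 1 or 24 h, then lysed. Blots were probed for total and phosphorylated FLT3 (pY589/591), STAT5 (pY694) and ERK1/2 (pT202/204). Images are representative of 3 biological repeats.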

The subject of data set [6] is samples from patients with MDS/MPN. Kind of data set: Ex vivo cell viability assay. The note with it: Homo sapiens, read-out: median IC50. The format is cell-based. Put shortly: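 Freshly isolated patient mononuclear cells (peripheral blood or bone marrow) were plated at 10,000 cells/well. They were given a seven-point, 3-fold dilution series from 10 to 0.0137 µmol/L, made from DMSO stocks, and incubated 3 days. Growth was read by MTS; absorbance was background-subtracted and normalised to untreated wells. IC50 was obtained per sample and the median taken.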

The test system of another data set is phosphorylation of STAT5. Put plainly: Western blot analysis of kinase inhibition. The format is cell-based. The note with it: Fig. 2B. An outline of the steps:
as §3

Another data set addresses CYP3A5 (Homo sapiens, UniProt P20815). Kind of data set: Metabolism studies. The format is in vitro ADME.
Data set [7] is described as follows: Phase I trial tolerability. The note with it: doses that yield plasma concentrations up to 1 μmol/L. Format: in vivo, patients with AML and MDS/MPN.
In data set [8] the test system is FLT3-mutant AML cell lines and the PDGFR-α mutant EOL-1 cell line. Kind of data set: Apoptosis by PARP cleavage. The format is cell-based, human. The conditions noted are these: all 3 FLT3-mutant AML cell lines and EOL-1. Put shortly: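 Cells were treated with DMSO vehicle or test compound for 1 or 24 h, then lysed. Apoptosis was assessed by Western blot for PARP cleavage.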

The subject of another data set is HEL92.1.7. Put plainly: Antiproliferative assay. The conditions noted are these: Homo sapiens, HEL 92.1.7, 72 h, read-out: Mean IC50. Format: cell-based. Put shortly:
as §2

The next data set deals with FLT3 (Homo sapiens, UniProt P36888). Kind of data set: Plasma inhibition assay. The conditions noted are these: phase I doses yielding plasma concentrations up to 1 μmol/L.
Data set [9] concerns Ba/F3 cells FLT3-ITD + F691L. Put plainly: Antiproliferative assay in Ba/F3 cells transfected with FLT3 variants. The format is cell-based. The conditions noted are these: Mus musculus, BaF3.
In data set [10] the test system is phosphorylation of ERK1/2. Put plainly: Western blot analysis of kinase inhibition. The conditions noted are these: Fig. 2B. Format: cell-based. Put shortly: as §3
Data set [11] has as its system Ba/F3 cells FLT3-ITD + D835Y. Kind of data set: Antiproliferative assay in Ba/F3 cells transfected with FLT3 variants. The note with it: Mus musculus, BaF3. The format is cell-based.
The target in another data set is ERBB (Homo sapiens, UniProt P04626). Put plainly: RBC enzymatic assay, ATP at Km. The format is biochemical. Put shortly:
as §1

The test system of the next data set is Ba/F3 cells FLT3- ITD. Kind of data set: Antiproliferative assay in Ba/F3 cells transfected with FLT3 variants. Format: cell-based, mouse. The note with it: for IC50: Mus musculus, BaF3.
The next data set deals with FLT3 D833Q (TKD) (Homo sapiens, UniProt P36888). Put plainly: DiscoverX KINOMEscan competition binding.
A further data set deals with EOL-1. Kind of data set: Antiproliferative assay. The note with it: Homo sapiens, EOL1, 72 h, read-out: Mean IC50. The format is cell-based. Put shortly:
as §2

Another data set concerns the target CYP3A4 (Homo sapiens, UniProt P08684). Put plainly: Metabolism studies. Format: in vitro ADME.
In a further data set the test system is MOLM-13. Put plainly: Antiproliferative assay. The note with it: Homo sapiens, MOLM-13, 72 h, read-out: Mean IC50. Format: cell-based. Put shortly:
as §2

In another data set the target is TEC (Homo sapiens, UniProt P42680). Put plainly: RBC enzymatic assay, ATP at Km. The format is biochemical. Put shortly: as §1
Data set [12] deals with relapsed or refractory FLT3-mutated AML. The note with it: FLT3 inhibitor-naïve patients with relapsed or refractory FLT3-mutated AML; cited from earlier work.

FLT3-ITD, sequence (P36888 564-993, change not shown): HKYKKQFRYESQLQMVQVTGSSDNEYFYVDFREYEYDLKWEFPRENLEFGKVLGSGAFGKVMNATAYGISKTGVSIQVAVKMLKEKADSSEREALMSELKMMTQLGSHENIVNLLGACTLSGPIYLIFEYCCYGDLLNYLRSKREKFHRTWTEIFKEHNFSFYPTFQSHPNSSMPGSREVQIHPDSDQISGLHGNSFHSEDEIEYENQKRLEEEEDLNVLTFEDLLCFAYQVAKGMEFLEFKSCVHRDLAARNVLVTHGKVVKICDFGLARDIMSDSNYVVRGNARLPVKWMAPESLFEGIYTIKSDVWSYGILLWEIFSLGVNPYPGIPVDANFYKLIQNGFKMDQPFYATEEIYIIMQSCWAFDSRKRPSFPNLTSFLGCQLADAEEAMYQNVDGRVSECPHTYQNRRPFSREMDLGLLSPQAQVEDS
CYP3A4, sequence (P08684 whole entry): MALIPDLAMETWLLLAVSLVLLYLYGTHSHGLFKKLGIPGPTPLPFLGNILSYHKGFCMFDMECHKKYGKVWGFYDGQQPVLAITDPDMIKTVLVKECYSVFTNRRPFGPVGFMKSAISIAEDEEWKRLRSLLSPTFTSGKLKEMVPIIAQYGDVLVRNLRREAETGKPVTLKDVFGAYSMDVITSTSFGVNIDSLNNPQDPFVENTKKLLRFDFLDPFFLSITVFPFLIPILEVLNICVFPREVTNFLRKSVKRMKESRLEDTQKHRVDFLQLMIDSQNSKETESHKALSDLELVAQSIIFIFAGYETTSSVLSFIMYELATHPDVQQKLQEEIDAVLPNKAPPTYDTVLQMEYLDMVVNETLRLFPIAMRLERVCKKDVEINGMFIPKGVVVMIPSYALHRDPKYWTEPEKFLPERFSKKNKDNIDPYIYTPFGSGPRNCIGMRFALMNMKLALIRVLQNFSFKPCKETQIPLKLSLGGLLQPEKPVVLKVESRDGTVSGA
hERG potassium ion channel, sequence (Q12809 whole entry): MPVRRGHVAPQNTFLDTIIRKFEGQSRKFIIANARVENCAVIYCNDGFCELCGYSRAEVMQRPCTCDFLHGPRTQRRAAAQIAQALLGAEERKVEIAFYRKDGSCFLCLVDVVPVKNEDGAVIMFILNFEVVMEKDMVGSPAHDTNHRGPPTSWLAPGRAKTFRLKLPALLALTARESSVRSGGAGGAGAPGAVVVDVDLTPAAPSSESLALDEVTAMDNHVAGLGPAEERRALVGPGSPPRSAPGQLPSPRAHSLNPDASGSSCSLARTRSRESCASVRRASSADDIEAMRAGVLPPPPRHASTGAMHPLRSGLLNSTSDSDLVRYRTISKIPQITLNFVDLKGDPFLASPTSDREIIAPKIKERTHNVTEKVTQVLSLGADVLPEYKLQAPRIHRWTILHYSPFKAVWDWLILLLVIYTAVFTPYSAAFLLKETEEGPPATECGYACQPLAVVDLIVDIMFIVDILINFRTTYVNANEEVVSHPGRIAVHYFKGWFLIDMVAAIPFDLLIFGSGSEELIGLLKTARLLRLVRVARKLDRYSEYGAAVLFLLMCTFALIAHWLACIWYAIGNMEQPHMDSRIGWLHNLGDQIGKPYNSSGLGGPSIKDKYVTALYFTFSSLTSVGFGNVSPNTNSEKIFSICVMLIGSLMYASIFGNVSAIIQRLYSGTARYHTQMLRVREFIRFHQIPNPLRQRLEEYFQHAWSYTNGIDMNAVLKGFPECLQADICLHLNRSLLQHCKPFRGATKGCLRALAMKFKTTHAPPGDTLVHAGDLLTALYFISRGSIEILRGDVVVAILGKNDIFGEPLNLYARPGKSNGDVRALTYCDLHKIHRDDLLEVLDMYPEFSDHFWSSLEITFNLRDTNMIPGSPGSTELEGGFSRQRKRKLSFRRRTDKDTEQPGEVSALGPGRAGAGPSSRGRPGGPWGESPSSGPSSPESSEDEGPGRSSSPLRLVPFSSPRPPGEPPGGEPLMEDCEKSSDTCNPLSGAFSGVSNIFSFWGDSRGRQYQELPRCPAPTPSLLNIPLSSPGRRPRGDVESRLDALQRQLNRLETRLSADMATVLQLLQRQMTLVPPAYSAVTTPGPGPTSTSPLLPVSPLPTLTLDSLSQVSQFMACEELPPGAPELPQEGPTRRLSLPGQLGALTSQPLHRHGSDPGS
FLT3 D833Q (TKD), sequence (P36888 610-943, stated change not applied): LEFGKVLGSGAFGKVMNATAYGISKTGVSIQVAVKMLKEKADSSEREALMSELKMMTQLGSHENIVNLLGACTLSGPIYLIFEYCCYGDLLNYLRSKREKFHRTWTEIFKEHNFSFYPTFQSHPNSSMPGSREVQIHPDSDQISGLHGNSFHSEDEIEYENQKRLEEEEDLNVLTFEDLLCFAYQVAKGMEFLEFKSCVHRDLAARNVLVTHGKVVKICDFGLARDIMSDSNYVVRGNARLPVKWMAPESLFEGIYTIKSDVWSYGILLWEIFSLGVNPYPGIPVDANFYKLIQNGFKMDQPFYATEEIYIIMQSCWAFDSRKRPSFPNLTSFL
FLT3 ITD/F691L, sequence (P36888 564-993 F691L): as the sequence (P36888 564-993, change not shown) above, with F128L counted along it
TEC, sequence (P42680 whole entry): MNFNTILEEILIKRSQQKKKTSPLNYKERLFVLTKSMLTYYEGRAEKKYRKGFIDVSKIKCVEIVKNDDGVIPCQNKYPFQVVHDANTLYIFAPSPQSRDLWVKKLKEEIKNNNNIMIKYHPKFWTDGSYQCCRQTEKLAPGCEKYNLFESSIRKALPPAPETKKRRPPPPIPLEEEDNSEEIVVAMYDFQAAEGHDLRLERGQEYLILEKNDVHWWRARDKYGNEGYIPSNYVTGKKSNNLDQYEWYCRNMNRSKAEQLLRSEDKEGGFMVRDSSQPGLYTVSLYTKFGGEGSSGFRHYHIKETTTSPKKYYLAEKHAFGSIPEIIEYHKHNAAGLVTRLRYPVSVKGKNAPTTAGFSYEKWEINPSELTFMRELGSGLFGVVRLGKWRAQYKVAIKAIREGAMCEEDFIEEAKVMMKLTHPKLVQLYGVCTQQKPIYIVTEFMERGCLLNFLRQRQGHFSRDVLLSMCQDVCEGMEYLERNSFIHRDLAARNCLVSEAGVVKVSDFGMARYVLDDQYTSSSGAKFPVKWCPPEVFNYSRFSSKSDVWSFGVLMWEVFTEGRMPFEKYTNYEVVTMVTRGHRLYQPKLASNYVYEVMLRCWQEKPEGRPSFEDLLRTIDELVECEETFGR
CYP3A5, sequence (P20815 whole entry): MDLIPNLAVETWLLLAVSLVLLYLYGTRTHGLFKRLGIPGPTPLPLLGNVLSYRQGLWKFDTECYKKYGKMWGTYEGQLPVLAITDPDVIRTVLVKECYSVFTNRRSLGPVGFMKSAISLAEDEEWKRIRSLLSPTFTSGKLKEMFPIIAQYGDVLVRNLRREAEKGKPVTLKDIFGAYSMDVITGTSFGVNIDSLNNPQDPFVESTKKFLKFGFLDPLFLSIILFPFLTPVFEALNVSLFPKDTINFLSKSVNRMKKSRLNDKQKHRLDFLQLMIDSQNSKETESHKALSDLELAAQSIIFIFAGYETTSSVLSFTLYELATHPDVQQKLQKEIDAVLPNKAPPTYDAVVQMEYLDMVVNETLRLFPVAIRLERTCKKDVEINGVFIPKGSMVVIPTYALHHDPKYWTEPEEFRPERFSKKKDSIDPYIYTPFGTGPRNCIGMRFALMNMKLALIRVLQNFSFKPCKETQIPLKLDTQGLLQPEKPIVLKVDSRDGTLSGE
FLT3– ITD, sequence (P36888 564-993, stated change not applied): as the sequence (P36888 564-993, change not shown) above
FLT3, sequence (P36888 27-993): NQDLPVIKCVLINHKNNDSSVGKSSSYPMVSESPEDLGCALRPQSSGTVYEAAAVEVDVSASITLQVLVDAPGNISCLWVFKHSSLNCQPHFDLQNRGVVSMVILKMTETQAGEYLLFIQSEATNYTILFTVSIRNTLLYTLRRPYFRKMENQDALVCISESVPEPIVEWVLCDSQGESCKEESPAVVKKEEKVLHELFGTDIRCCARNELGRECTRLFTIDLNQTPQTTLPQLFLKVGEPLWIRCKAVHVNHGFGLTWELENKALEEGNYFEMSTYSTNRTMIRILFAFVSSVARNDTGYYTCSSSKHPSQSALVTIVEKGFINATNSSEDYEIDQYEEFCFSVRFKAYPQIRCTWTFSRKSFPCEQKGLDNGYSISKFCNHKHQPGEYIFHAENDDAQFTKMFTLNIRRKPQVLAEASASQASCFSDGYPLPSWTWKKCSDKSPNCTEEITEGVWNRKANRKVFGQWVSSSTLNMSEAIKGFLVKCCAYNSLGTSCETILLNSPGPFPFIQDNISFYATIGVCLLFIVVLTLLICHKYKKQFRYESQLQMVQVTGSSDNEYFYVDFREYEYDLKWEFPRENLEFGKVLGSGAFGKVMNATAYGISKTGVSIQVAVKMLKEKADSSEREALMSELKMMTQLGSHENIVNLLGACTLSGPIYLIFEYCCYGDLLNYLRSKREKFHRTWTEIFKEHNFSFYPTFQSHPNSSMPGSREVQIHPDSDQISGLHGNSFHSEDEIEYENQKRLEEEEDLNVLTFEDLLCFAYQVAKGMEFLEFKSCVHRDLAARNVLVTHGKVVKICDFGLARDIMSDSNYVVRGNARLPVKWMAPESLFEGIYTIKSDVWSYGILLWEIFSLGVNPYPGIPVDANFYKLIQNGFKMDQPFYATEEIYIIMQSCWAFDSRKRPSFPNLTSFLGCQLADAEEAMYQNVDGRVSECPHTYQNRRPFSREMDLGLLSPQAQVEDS

As to `Cc1cnc(-c2ccc(-c3ccc(NC(=O)Nc4c(F)cc(F)cc4F)cc3F)c3c2C(=O)NC3)[nH]1` [luxeptinib, Luxeptinib], the Kd on FLT3– ITD was 3.1 nM; on FLT3 ITD/F691L it was 16 nM; at FLT3 D833Q (TKD) it was 6.4 nM. In data set [1], the “effect on QTc or any other parameter of heart function” value is reported as “no effect”. The “inhibition of hERG potassium ion channel” value in data set [2] was “did not inhibit”. For the same molecule, the “mice with tumor growth completely suppressed out to 120 days” value in data set [3] (300 mg/kg twice a day, oral gavage, 28 days) is on record as 10 of 11. Besides, the “weight loss or clinically apparent adverse events” value in data set [3] (doses up to 300 mg/kg twice a day, mice) is “No weight loss or clinically apparent adverse events”. Besides, the “Inhibition of tumor growth” value in data set [3] (lowest dose of 20 mg/kg/day, oral, 28 days) was “apparent”. Moreover, the “response of regrown tumors to second 28-day treatment” value in [3] (re-treatment at 300 mg/kg twice a day, 100 and 300 mg/kg groups) is “All tumors that regrew in these two groups responded”. Also, the concentration for half-maximal inhibition (IC50) was 0.8 nM on FLT3-ITD (FLT3-ITD, recombinant kinase with ATP concentration at the Km); 6 ± 0.4 nM with Ba/F3 cells FLT3 D835Y; 94.5 nM in data set [5]; 2970 nM with THP-1; less than 200 nM in data set [6]; 4690 nM with HEL92.1.7. The IC50 in data set [9] was 9 ± 1 nM; in data set [11] it was 22 ± 9 nM; at ERBB it was greater than 1000 nM; with Ba/F3 cells FLT3- ITD, 1 ± 0.2 nM; in the data set with EOL-1, 0.045 nM; in the data set with MOLM-13, 0.395 nM. The half-inhibitory concentration (IC50) at TEC amounted to 139 nM. Also, the “fold lower inhibitory concentration for recombinant FLT-ITD than WT FLT3” value at FLT3-ITD (recombinant kinases) is 10 fold. For the same molecule, in data set [4], the “hematologic, cardiovascular or other organ toxicities” value is reported as “No hematologic, cardiovascular or other organ toxicities were observed”. Besides, the “phosphorylation of FLT3” value in the data set with phosphorylation of FLT3 is reported as “potently reduces the phosphorylation”. The “phosphorylation of downstream STAT5” value with phosphorylation of STAT5 is on record as “reduces the phosphorylation”. The “involvement of CYP3A5 in metabolism” value on CYP3A5 is given as “involved in the metabolism”. In data set [7], the “tolerability in phase I trial” value was “generally well tolerated”. Moreover, in data set [8], the “concentration inducing apoptosis (PARP cleavage)” value is given as no more than 5 nmol/L. For the same molecule, the “inhibition of FLT3 in a plasma inhibition assay” value at FLT3 was “almost complete inhibition”. In addition, the “phosphorylation of downstream ERK1/2” value in data set [10] is on record as “reduces the phosphorylation”. In addition, the “fold more potent than quizartinib” value in the data set on Ba/F3 cells FLT3- ITD (FLT3-ITD in the Ba/F3 system) worked out at 4 fold. Also, the “involvement of CYP3A4 in metabolism” value at CYP3A4 is “involved in the metabolism”.

Regarding `CC1(COc2ccc3c(c2)ncn3-c2ccc3cccc(N4CCC(N)CC4)c3n2)COC1` [Crenolanib, crenolanib], the 50% inhibitory concentration (IC50) with Ba/F3 cells FLT3 D835Y amounted to 831 ± 195 nM; in [9] it was 286 ± 9 nM; in [11], 37 ± 13 nM; in the data set on Ba/F3 cells FLT3- ITD it was 38 ± 8 nM.

With `CCc1nc(C(N)=O)c(Nc2ccc(N3CCC(N4CCN(C)CC4)CC3)c(OC)c2)nc1NC1CCOCC1` [Gilteritinib, gilteritinib], the IC50 in the data set on Ba/F3 cells FLT3 D835Y was 521 ± 68 nM; in [9] it was 96 ± 6 nM; in data set [11], 9 ± 5 nM; in the data set on Ba/F3 cells FLT3- ITD it was 28 ± 2 nM. Besides, the event-free survival in data set [12] is recorded as 2.8 months. Moreover, the response rate in data set [12] was 34%.
